From ChEMBL document CHEMBL5661968, “Antitumor activity of ZSTK474, a new phosphatidylinositol 3-kinase inhibitor” (J Natl Cancer Inst, 2006)
Activity calls are given as the source filed them. The rule behind the calls is not given here.

How the values were obtained:
SNB-75 = experiment: Growth inhibition of human SNB-75 cells measured after 48 hrs by sulforhodamine B assay; assay type: functional
Procedure, shortened: (§1)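 JFCR39 panel lines were grown in RPMI 1640 with 5% FBS, penicillin and streptomycin at 37 °C in 5% CO2. After 48 h of drug exposure, total cellular protein was measured by sulforhodamine B staining. GI50 was calculated by a previously described method.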

LOX IMVI = experiment: Growth inhibition of human LOX IMVI cells measured after 48 hrs by sulforhodamine B assay; assay type: functional; procedure, shortened: as §1
RXF 631 = experiment: Growth inhibition of human RXF 631 cells measured after 48 hrs by sulforhodamine B assay; assay type: functional; procedure, shortened: as §1
DMS-273 = experiment: Growth inhibition of human DMS-273 cells measured after 48 hrs by sulforhodamine B assay; assay type: functional; procedure, shortened: as §1
[1] = target: Dual specificity mitogen-activated protein kinase kinase 2 (Homo sapiens) (UniProt P36507); experiment: Inhibition of MEK2 phosphorylation at Ser-217/221 residues in human A549 cells measured after 3 hrs by immunoblotting analysis; conditions: dose <= 2.0 µM
A549 [2] = experiment: Downregulation of cyclin D1 expression in human A549 cells measured after 3 hrs by immunoblotting analysis; assay type: functional, cell-based; conditions: dose <= 2.0 µM
Procedure, shortened: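 A549 cells were lysed in Tris-HCl pH 7.4 buffer with NaF, pyrophosphate, Na3VO4, EDTA, aprotinin, PMSF, 0.5% NP-40 and 0.1% SDS. Lysates were run on SDS-PAGE and blotted to PVDF. Blots were probed with rabbit anti-cyclin D1 polyclonal (1:200), then HRP anti-rabbit IgG, and detected by ECL chemiluminescence.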

MKN-7 = experiment: Growth inhibition of human MKN-7 cells measured after 48 hrs by sulforhodamine B assay; assay type: functional; procedure, shortened: as §1
[3] = target: Forkhead box protein O3 (Homo sapiens) (UniProt O43524); experiment: Inhibition of FKHRL1 phosphorylation in Thr-32 residue human A549 cells measured after 3 hrs by immunoblotting analysis; assay type: cell-based; conditions: dose <= 2.0 µM
Procedure, shortened: (§2)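 A549 cells treated over 0 to 2.0 μM; lysed in 10 mM Tris–HCl pH 7.4, 50 mM NaCl, NaF, pyrophosphate, vanadate, EDTA, protease inhibitors, 0.5% NP-40, 0.1% SDS; proteins resolved by SDS-PAGE, blotted to PVDF, probed with phospho-specific antibodies, HRP secondary, ECL detection.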

KM12 = experiment: Growth inhibition of human KM12 cells measured after 48 hrs by sulforhodamine B assay; assay type: functional; procedure, shortened: as §1
U-251 = experiment: Growth inhibition of human U-251 cells measured after 48 hrs by sulforhodamine B assay; assay type: functional; procedure, shortened: as §1
HT-29 = experiment: Growth inhibition of human HT-29 cells measured after 48 hrs by sulforhodamine B assay; assay type: functional; procedure, shortened: as §1
NCI-H23 = experiment: Growth inhibition of human NCI-H23 cells measured after 48 hrs by sulforhodamine B assay; assay type: functional; procedure, shortened: as §1
[4] = […] toxicity in nude mouse xenografted with human A549 cells assessed as change in body weight at 800 mg/kg, po administered on day 0 to 13 except for day 3 and 10 measured after 28 days; assay type: organism-based; conditions: in vivo, 672 h, time 28 day
OVCAR-3 [5] = experiment: Growth inhibition of human OVCAR-3 cells measured after 48 hrs by sulforhodamine B assay; assay type: functional; procedure, shortened: as §1
MKN-74 = experiment: Growth inhibition of human MKN74 cells measured after 48 hrs by sulforhodamine B assay; assay type: functional; procedure, shortened: as §1
DU-145 = experiment: Growth inhibition of human DU-145 cells measured after 48 hrs by sulforhodamine B assay; assay type: functional; procedure, shortened: as §1
B16-F10 = experiment: Antitumor activity against mouse B16-F10 cells implanted in BDF1 mouse assessed as tumor size relative to control (T/C) at 400 mg/kg, po administered daily measured after 14 days; conditions: 336 h
OVCAR-3 [6] = experiment: Induction of apoptosis in human OVCAR-3 cells assessed as increase in chromatin condensation at 10 uM measured after 48 hrs by Hoechst 33342 staining based fluorescence microscopic analysis; assay type: functional, cell-based
Procedure, shortened: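 OVCAR3 cells grown 24 h in RPMI 1640 with 5% FBS, then 48 h with or without 10 μM compound; fixed in 1% glutaraldehyde in PBS at 4 °C for 24 h, stained with 167 μM Hoechst 33342, apoptotic cells scored by fluorescence microscopy.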

[7] = target: Glycogen synthase kinase-3 beta (Homo sapiens) (UniProt P49841); experiment: Inhibition of GSK-3beta phosphorylation at Ser9 residue in human A549 cells at 0.5 uM measured after 30 mins by Western blotting analysis; assay type: cell-based
Tuberin (Homo sapiens) = Tuberin (Homo sapiens) (UniProt P49815); experiment: Inhibition of TSC-2 phosphorylation at ser-1462 residue in human A549 cells measured after 3 hrs by immunoblotting analysis; assay type: cell-based; conditions: dose <= 2.0 µM; procedure, shortened: as §2
DMS-114 = experiment: Growth inhibition of human DMS-114 cells measured after 48 hrs by sulforhodamine B assay; assay type: functional; procedure, shortened: as §1
SNB-78 = experiment: Growth inhibition of human SNB-78 cells measured after 48 hrs by sulforhodamine B assay; assay type: functional; procedure, shortened: as §1
[8] = Residual PI3K activity in human A549 cell lysate at 1 uM preincubated with compound for 5 mins followed by [gamma-32p]-ATP addition measured after 20 mins by immunoprecipitation based liquid scintillation spectroscopic analysis relative to control; conditions: A549, 25 min
HCT-15 = experiment: Growth inhibition of human HCT-15 cells measured after 48 hrs by sulforhodamine B assay; assay type: functional; procedure, shortened: as §1
[9] = Toxicity in nude mouse xenografted with human A549 cells assessed as change in body weight at 800 mg/kg, po administered on day 0 to 13 except for day 3 and 10 measured after 28 days (reference value: 14 %); assay type: organism-based; conditions: in vivo, 672 h, time 28 day
[10] = Growth inhibition of human BSY1 cells measured after 48 hrs by sulforhodamine B assay; assay type: functional; conditions: BSY-1; procedure, shortened: as §1
SF-268 = experiment: Growth inhibition of human SF-268 cells measured after 48 hrs by sulforhodamine B assay; assay type: functional; procedure, shortened: as §1
ACHN = experiment: Growth inhibition of human ACHN cells measured after 48 hrs by sulforhodamine B assay; assay type: functional; procedure, shortened: as §1
OVCAR-4 = experiment: Growth inhibition of human OVCAR-4 cells measured after 48 hrs by sulforhodamine B assay; assay type: functional; procedure, shortened: as §1
[11] = target: Dual specificity mitogen-activated protein kinase kinase 1 (Homo sapiens) (UniProt Q02750); experiment: Inhibition of MEK1 phosphorylation at Ser-217/221 residues in human A549 cells measured after 3 hrs by immunoblotting analysis; conditions: dose <= 2.0 µM
OVCAR-5 = experiment: Growth inhibition of human OVCAR-5 cells measured after 48 hrs by sulforhodamine B assay; assay type: functional; procedure, shortened: as §1
MDA-MB-231 = experiment: Growth inhibition of human MDA-MB-231 cells measured after 48 hrs by sulforhodamine B assay; assay type: functional; procedure, shortened: as §1
NCI-H226 = experiment: Growth inhibition of human NCI-H226 cells measured after 48 hrs by sulforhodamine B assay; assay type: functional; procedure, shortened: as §1
HCC 2998 = experiment: Growth inhibition of human HCC 2998 cells measured after 48 hrs by sulforhodamine B assay; assay type: functional; procedure, shortened: as §1
A549 [12] = experiment: Inhibition of AKT in human A549 cells at 0.5 uM measured after 5 mins by Western blotting analysis; assay type: cell-based

Sequence of Tuberin (Homo sapiens) (P49815 whole entry): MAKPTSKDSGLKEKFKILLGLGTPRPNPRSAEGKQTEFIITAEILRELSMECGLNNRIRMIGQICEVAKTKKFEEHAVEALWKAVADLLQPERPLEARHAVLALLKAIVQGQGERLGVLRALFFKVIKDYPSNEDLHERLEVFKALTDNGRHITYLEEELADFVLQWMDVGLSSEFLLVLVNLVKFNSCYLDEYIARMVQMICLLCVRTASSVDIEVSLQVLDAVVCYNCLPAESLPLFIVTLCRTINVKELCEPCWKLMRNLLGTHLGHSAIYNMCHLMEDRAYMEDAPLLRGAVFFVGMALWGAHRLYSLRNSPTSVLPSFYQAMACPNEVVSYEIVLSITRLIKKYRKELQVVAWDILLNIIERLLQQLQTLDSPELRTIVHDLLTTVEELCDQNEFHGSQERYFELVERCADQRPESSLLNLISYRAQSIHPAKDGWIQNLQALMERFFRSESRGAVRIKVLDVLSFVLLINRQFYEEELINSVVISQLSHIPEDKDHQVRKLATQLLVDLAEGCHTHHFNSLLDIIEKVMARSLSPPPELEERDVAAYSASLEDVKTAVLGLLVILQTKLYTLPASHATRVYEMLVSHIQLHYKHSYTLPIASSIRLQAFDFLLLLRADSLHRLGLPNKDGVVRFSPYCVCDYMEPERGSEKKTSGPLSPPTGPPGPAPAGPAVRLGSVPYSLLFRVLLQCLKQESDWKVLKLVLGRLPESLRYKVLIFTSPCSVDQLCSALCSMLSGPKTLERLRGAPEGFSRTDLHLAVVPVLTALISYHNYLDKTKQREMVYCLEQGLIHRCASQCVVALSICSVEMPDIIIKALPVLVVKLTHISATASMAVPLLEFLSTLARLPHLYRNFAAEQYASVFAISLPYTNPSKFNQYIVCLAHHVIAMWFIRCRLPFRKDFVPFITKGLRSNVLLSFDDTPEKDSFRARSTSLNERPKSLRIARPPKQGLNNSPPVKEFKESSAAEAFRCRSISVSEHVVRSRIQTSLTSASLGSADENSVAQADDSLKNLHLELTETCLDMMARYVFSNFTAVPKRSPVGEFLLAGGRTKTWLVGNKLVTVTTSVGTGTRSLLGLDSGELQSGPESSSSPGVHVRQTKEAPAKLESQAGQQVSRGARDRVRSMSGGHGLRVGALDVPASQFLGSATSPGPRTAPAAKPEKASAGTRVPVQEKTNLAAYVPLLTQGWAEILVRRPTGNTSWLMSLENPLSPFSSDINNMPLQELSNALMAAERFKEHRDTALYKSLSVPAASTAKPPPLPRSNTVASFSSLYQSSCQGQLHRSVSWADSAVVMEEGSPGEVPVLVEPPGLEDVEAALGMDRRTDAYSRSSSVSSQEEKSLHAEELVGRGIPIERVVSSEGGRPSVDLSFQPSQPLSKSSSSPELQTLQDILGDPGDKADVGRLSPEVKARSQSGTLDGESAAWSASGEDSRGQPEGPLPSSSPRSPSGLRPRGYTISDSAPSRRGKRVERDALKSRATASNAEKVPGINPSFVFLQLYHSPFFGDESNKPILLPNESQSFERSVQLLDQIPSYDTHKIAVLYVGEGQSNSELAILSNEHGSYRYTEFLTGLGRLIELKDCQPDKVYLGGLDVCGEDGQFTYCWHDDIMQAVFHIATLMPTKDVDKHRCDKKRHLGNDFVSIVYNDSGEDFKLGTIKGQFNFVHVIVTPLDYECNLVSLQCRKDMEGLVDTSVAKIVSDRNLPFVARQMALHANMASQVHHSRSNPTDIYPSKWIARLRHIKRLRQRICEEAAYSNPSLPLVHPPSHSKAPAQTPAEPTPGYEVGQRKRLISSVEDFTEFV
Sequence of Forkhead box protein O3 (Homo sapiens) (O43524 whole entry): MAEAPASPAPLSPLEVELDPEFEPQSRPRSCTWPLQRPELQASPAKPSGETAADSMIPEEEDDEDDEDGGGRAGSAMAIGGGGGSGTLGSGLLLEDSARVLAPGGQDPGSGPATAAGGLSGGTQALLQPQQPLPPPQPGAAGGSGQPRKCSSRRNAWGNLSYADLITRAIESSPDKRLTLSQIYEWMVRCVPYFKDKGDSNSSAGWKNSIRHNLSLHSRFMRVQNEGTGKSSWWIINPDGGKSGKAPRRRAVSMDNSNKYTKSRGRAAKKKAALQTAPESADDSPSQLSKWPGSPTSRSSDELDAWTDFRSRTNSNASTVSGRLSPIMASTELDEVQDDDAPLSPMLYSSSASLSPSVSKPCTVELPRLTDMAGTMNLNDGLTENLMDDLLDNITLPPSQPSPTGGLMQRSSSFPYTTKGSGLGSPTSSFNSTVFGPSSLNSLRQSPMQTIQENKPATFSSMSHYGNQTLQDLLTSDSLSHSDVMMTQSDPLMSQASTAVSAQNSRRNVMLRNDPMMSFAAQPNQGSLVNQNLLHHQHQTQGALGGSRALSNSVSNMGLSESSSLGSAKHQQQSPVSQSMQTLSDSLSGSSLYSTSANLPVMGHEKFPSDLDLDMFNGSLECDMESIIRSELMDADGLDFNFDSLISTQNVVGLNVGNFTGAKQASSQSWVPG
Sequence of Dual specificity mitogen-activated protein kinase kinase 1 (Homo sapiens) (Q02750 whole entry): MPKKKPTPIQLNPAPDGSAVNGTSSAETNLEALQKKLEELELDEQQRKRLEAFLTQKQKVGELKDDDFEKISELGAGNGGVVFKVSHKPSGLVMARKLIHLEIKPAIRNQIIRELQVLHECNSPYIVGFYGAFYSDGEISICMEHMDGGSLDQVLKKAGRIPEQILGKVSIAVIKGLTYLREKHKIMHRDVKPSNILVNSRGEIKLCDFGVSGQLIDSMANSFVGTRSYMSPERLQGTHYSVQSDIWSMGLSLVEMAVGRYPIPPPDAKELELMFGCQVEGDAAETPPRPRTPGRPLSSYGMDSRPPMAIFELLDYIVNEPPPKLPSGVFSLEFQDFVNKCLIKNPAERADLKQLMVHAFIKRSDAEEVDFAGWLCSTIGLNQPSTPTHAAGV
Sequence of Glycogen synthase kinase-3 beta (Homo sapiens) (P49841 whole entry, looked up): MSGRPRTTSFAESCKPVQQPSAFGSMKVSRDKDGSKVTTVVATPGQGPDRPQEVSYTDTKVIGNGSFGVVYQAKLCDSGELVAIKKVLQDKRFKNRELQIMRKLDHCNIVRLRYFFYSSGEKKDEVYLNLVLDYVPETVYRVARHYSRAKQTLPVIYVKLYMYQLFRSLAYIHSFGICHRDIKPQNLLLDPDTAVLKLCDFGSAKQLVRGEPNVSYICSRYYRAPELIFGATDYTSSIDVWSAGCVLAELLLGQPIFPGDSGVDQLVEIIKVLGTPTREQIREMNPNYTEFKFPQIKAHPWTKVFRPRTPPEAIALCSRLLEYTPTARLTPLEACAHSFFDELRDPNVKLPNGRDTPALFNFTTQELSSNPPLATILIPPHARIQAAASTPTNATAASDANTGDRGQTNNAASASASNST
Sequence of Dual specificity mitogen-activated protein kinase kinase 2 (Homo sapiens) (P36507 whole entry): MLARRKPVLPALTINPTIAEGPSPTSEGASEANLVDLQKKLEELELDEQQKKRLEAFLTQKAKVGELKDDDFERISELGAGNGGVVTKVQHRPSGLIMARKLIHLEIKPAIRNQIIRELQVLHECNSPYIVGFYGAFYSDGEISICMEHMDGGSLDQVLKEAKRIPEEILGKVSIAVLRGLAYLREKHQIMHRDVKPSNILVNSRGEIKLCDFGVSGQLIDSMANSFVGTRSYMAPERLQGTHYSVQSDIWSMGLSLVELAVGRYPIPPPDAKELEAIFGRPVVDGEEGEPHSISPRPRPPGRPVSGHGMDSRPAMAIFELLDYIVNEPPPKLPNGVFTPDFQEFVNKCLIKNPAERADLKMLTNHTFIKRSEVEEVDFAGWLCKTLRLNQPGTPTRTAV

FC(F)c1nc2ccccc2n1-c1nc(N2CCOCC2)nc(N2CCOCC2)n1 [ZSTK-474]
GI50 (SNB-75): 0.0457 µM | GI50 (LOX IMVI): 0.457 µM | GI50 (RXF 631): 0.724 µM | GI50 (DMS-273): 0.224 µM | inhibition [1]: inactive | Activity (A549 [2]): Dose-Dependent Effect | GI50 (MKN-7): 1.32 µM | inhibition [3]: Dose-Dependent Effect | GI50 (KM12): 1.66 µM | GI50 (U-251): 1.1 µM | GI50 (HT-29): 0.447 µM | GI50 (NCI-H23): 0.339 µM | Activity [4]: Non-Toxic | GI50 (OVCAR-3 [5]): 0.0912 µM | GI50 (MKN-74): 0.617 µM | GI50 (DU-145): 0.912 µM | T/C at 400 mg/kg (B16-F10): 4.9% | Activity (OVCAR-3 [6]): Active | inhibition [7]: Active | inhibition (Tuberin (Homo sapiens)): Dose-Dependent Effect | GI50 (DMS-114): 0.295 µM | GI50 (SNB-78): 0.055 µM | level, % of control at 1 µM [8]: 4.7% | GI50 (HCT-15): 0.513 µM | Activity [9]: Non-Toxic | GI50 [10]: 0.0933 µM | GI50 (SF-268): 0.646 µM | GI50 (ACHN): 0.407 µM | GI50 (OVCAR-4): 0.182 µM | inhibition [11]: inactive | GI50 (OVCAR-5): 0.813 µM | GI50 (MDA-MB-231): 0.562 µM | GI50 (NCI-H226): 0.12 µM | GI50 (HCC 2998): 0.245 µM | inhibition (A549 [12]): inactive
